# Data taken from ChEMBL document CHEMBL5046272, “Discovery of Potent, Selective, and In Vivo Efficacious AKT Kinase Protein Degraders via Structure-Activity Relationship Studies” (J Med Chem, 2022).
# Calls of active or inactive are those of the source. The calls are words filed in the database; no cut-off is given here.
# Legend:
# BT-474 = experiment: Inhibition of colony formation in human BT-474 cells at 0.1 to 10 uM incubated for 14 days by replacing culture medium for every 2 days by crystal violet staining based assay; format: functional, cell-based; details: dose 0.1-10 µM, time 14.0 day
# Method in brief: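 BT474 cells cultured 14 days with compound. Medium plus compound was replaced every 2 days. Viable cells were then stained with 0.5% crystal violet.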
# [1] = target: T1, von Hippel-Lindau disease tumor suppressor/AKT (Homo sapiens) (UniProt P31751+Q9Y243+P31749+P40337); experiment: Protac activity at VHL/AKT in human BT-474 cells assessed as reduction in total AKT protein level at 1 to 10 uM measured after 24 hrs by Western blot analysis; format: cell-based; details: dose 1-10 µM
# Method in brief: (§1)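 BT474 cells treated 24 h at 1, 5 or 10 μM, alongside AZD5363 (1 μM) and the matching E3 ligand VHL-1 or pomalidomide (1 μM). Lysates in urea/SDS sample buffer were run on 4–12% Bis-Tris gels and blotted to PVDF. Blots probed for total AKT, P-AKT S473, P-PRAS40 T246 and P-S6 S240/244, with β-actin loading control and chemiluminescent detection.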
# [2] = Protac activity at CRBN/AKT in human BT-474 cells assessed as reduction in AKT protein level at 1 to 10 uM measured after 24 hrs by Western blot analysis; details: dose 1-10 µM
# [3] = Protac activity at CRBN/AKT in human BT-474 cells assessed as inhibition of downstream signalling by measuring reduction in PRAS40 phosphorylation at T246 residue at 1 to 10 uM measured after 24 hrs Western blot analysis; details: dose 1-10 µM
# PC-3 = experiment: Antiproliferative activity against human PC-3 cells assessed as inhibition of cell growth measured after 5 days by IncuCyte zoom live cell analysis; format: functional; details: PC-3, 120 h, time 5 day
# Method in brief: (§2)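 Cells grown in DMEM with 10% FBS at 37 °C, 5% CO₂. Seeded at 1–3 × 10³ cells/well in triplicate with serial compound dilutions for 5 days. Growth was taken as confluence from IncuCyte phase-contrast images of live cells. Three independent experiments.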
# MDA-MB-468 = experiment: Antiproliferative activity against human MDA-MB-468 cells assessed as cell growth by measured after 5 days by IncuCyte zoom live cell analysis; format: functional; details: MDA-MB-468, 120 h, time 5 day; method in brief: as §2
# [4] = Protac activity at CRBN/AKT in human BT-474 cells assessed as reduction in AKT protein level at 10 uM measured after 24 hrs by Western blot analysis
# [5] = target: RAC-alpha serine/threonine-protein kinase (Homo sapiens, UniProt P31749); experiment: Binding affinity to DNA-tagged AKT1 (unknown origin) assessed as dissociation constant by q-PCR based competitive binding assay
# Method in brief: (§3)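 KINOMEscan competition binding: DNA-tagged kinase competes between test compound and an immobilized active-site ligand, with bound kinase read by qPCR of the tag. Kd fitted from an 11-point threefold dilution series (top 30 μM) plus three DMSO control points, run in duplicate.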
# [6] = target: RAC-gamma serine/threonine-protein kinase (Homo sapiens, UniProt Q9Y243); experiment: Binding affinity to DNA-tagged AKT3 (unknown origin) assessed as dissociation constant by q-PCR based competitive binding assay; method in brief: as §3
# [7] = target: T1, von Hippel-Lindau disease tumor suppressor/AKT (Homo sapiens); experiment: Protac activity at VHL/AKT in human BT-474 cells assessed as inhibition of downstream signalling by measuring reduction in PRAS40 phosphorylation at T246 residue at 5 uM measured after 24 hrs Western blot analysis; format: cell-based; method in brief: as §1
# Sequence of RAC-gamma serine/threonine-protein kinase (Q9Y243 whole entry): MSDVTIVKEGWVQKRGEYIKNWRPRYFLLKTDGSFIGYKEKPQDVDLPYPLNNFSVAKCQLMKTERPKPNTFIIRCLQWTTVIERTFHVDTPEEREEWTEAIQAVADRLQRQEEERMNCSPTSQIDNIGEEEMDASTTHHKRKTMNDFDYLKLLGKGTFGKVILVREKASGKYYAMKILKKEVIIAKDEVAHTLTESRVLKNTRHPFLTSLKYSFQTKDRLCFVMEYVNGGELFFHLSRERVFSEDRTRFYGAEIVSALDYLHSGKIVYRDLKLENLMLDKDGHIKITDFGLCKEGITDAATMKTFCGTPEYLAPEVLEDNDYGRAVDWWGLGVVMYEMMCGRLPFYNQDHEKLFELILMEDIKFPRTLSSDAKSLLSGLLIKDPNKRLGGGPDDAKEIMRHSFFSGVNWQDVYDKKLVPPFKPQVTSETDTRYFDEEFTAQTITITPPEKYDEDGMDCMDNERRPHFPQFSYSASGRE
# Sequence of RAC-alpha serine/threonine-protein kinase (P31749 whole entry): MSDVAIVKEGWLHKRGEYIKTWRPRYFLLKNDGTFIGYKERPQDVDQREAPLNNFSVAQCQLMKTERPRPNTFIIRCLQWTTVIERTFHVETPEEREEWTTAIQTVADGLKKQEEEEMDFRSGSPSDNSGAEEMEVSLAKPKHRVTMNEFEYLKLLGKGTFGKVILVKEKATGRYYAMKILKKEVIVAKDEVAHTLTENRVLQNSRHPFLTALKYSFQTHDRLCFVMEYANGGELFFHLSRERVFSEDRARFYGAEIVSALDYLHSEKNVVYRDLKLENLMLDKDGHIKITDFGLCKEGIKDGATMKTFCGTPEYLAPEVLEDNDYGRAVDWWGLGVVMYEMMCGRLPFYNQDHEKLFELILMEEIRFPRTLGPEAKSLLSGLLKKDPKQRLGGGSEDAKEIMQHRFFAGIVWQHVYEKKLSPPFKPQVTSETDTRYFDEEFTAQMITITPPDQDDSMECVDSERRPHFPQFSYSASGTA
structure (smiles),measurement,setting,value
Cc1ncsc1-c1ccc(CNC(=O)[C@@H]2C[C@@H](O)CN2C(=O)[C@@H](NC(=O)CCCCCCCCCCCC(=O)N2CCN(CC[C@H](NC(=O)C3(N)CCN(c4ncnc5[nH]ccc45)CC3)c3ccc(Cl)cc3)CC2)C(C)(C)C)cc1,inhibition,BT-474,Active
Cc1ncsc1-c1ccc(CNC(=O)[C@@H]2C[C@@H](O)CN2C(=O)[C@@H](NC(=O)CCOCCC(=O)N2CCN(CC[C@H](NC(=O)C3(N)CCN(c4ncnc5[nH]ccc45)CC3)c3ccc(Cl)cc3)CC2)C(C)(C)C)cc1,Activity,[1],inactive
NC1(C(=O)N[C@@H](CCN2CCN(C(=O)CCCNc3cccc4c3C(=O)N(C3CCC(=O)NC3=O)C4=O)CC2)c2ccc(Cl)cc2)CCN(c2ncnc3[nH]ccc23)CC1 (stereo partly specified),Activity,[2],Active
same,inhibition,[3],Active
NC1(C(=O)N[C@@H](CCN2CCN(C(=O)CCCCCNc3cccc4c3C(=O)N(C3CCC(=O)NC3=O)C4=O)CC2)c2ccc(Cl)cc2)CCN(c2ncnc3[nH]ccc23)CC1 (stereo partly specified),Activity,[2],Active
same,inhibition,[3],Active
Cc1ncsc1-c1ccc(CNC(=O)[C@@H]2C[C@@H](O)CN2C(=O)[C@@H](NC(=O)COCCOCCOCC(=O)N2CCN(CC[C@H](NC(=O)C3(N)CCN(c4ncnc5[nH]ccc45)CC3)c3ccc(Cl)cc3)CC2)C(C)(C)C)cc1,Activity,[1],inactive
NC1(C(=O)N[C@@H](CCN2CCN(C(=O)CCNc3cccc4c3C(=O)N(C3CCC(=O)NC3=O)C4=O)CC2)c2ccc(Cl)cc2)CCN(c2ncnc3[nH]ccc23)CC1 (stereo partly specified),Activity,[2],inactive
Cc1ncsc1-c1ccc(CNC(=O)[C@@H]2C[C@@H](O)CN2C(=O)[C@@H](NC(=O)COCC(=O)N2CCN(CC[C@H](NC(=O)C3(N)CCN(c4ncnc5[nH]ccc45)CC3)c3ccc(Cl)cc3)CC2)C(C)(C)C)cc1,Activity,[1],Active
Cc1ncsc1-c1ccc(CNC(=O)[C@@H]2C[C@@H](O)CN2C(=O)[C@@H](NC(=O)CCOCCOCCOCCC(=O)N2CCN(CC[C@H](NC(=O)C3(N)CCN(c4ncnc5[nH]ccc45)CC3)c3ccc(Cl)cc3)CC2)C(C)(C)C)cc1,Activity,[1],inactive
NC1(C(=O)N[C@@H](CCO)c2ccc(Cl)cc2)CCN(c2nc[nH]c3nccc2-3)CC1 [CAPIVASERTIB],GI50,PC-3,6.5 µM
same,GI50,MDA-MB-468,3.8 µM
NC1(C(=O)N[C@@H](CCN2CCN(C(=O)CCOCCOCCOCCOCCOCCCc3cccc4c3C(=O)N(C3CCC(=O)NC3=O)C4=O)CC2)c2ccc(Cl)cc2)CCN(c2ncnc3[nH]ccc23)CC1 (stereo partly specified),inhibition,BT-474,inactive
same,Activity,[4],inactive
NC1(C(=O)N[C@@H](CCN2CCN(C(=O)CCOCCOCCOCCOCCOCCOc3cccc4c3C(=O)N(C3CCC(=O)NC3=O)C4=O)CC2)c2ccc(Cl)cc2)CCN(c2ncnc3[nH]ccc23)CC1 (stereo partly specified),inhibition,BT-474,inactive
same,Activity,[4],inactive
Cc1ncsc1-c1ccc(CNC(=O)[C@@H]2C[C@@H](OCc3ccccc3)CN2C(=O)[C@@H](NC(=O)CCCCCCCCCCC(=O)N2CCN(CC[C@H](NC(=O)C3(N)CCN(c4ncnc5[nH]ccc45)CC3)c3ccc(Cl)cc3)CC2)C(C)(C)C)cc1,Kd,[5],0.15 µM
same,Kd,[6],2.9 µM
Cc1ncsc1-c1ccc(CNC(=O)[C@@H]2C[C@@H](O)CN2C(=O)[C@@H](NC(=O)CCCCC(=O)N2CCN(CC[C@H](NC(=O)C3(N)CCN(c4ncnc5[nH]ccc45)CC3)c3ccc(Cl)cc3)CC2)C(C)(C)C)cc1,Activity,[1],Active
same,inhibition,[7],inactive
NC1(C(=O)N[C@@H](CCN2CCN(C(=O)CCOCCNc3cccc4c3C(=O)N(C3CCC(=O)NC3=O)C4=O)CC2)c2ccc(Cl)cc2)CCN(c2ncnc3[nH]ccc23)CC1 (stereo partly specified),Activity,[4],Active
NC1(C(=O)N[C@@H](CCN2CCN(C(=O)CCCCCCCNc3cccc4c3C(=O)N(C3CCC(=O)NC3=O)C4=O)CC2)c2ccc(Cl)cc2)CCN(c2ncnc3[nH]ccc23)CC1 (stereo partly specified),Activity,[2],inactive
NC1(C(=O)N[C@@H](CCN2CCN(C(=O)CCOCCOCCOCCOCCOCCNc3cccc4c3CN(C3CCC(=O)NC3=O)C4=O)CC2)c2ccc(Cl)cc2)CCN(c2ncnc3[nH]ccc23)CC1 (stereo partly specified),Activity,[4],inactive
Cc1ncsc1-c1ccc(CNC(=O)[C@@H]2C[C@@H](O)CN2C(=O)[C@@H](NC(=O)COCCOCC(=O)N2CCN(CC[C@H](NC(=O)C3(N)CCN(c4ncnc5[nH]ccc45)CC3)c3ccc(Cl)cc3)CC2)C(C)(C)C)cc1,Activity,[1],inactive
Cc1ncsc1-c1ccc(CNC(=O)[C@@H]2C[C@@H](O)CN2C(=O)[C@@H](NC(=O)CCCCCC(=O)N2CCN(CC[C@H](NC(=O)C3(N)CCN(c4ncnc5[nH]ccc45)CC3)c3ccc(Cl)cc3)CC2)C(C)(C)C)cc1,Activity,[1],Active
same,inhibition,[7],inactive
Cc1ncsc1-c1ccc(CNC(=O)[C@@H]2C[C@@H](O)CN2C(=O)[C@@H](NC(=O)CCCCCCCCCC(=O)N2CCN(CC[C@H](NC(=O)C3(N)CCN(c4ncnc5[nH]ccc45)CC3)c3ccc(Cl)cc3)CC2)C(C)(C)C)cc1,inhibition,BT-474,Active
Cc1ncsc1-c1ccc(CNC(=O)[C@@H]2C[C@@H](O)CN2C(=O)[C@@H](NC(=O)CCOCCOCCOCCOCCOCCC(=O)N2CCN(CC[C@H](NC(=O)C3(N)CCN(c4ncnc5[nH]ccc45)CC3)c3ccc(Cl)cc3)CC2)C(C)(C)C)cc1,Activity,[1],inactive
NC1(C(=O)N[C@@H](CCN2CCN(C(=O)CCOCCOCCOCCOCCOCCNc3cccc4c3C(=O)N(C3CCC(=O)NC3=O)C4=O)CC2)c2ccc(Cl)cc2)CCN(c2ncnc3[nH]ccc23)CC1 (stereo partly specified),GI50,PC-3,10.8 µM
same,GI50,MDA-MB-468,4.8 µM
Cc1ncsc1-c1ccc(CNC(=O)[C@@H]2C[C@@H](O)CN2C(=O)[C@@H](NC(=O)CCOCCOCCOCCOCCC(=O)N2CCN(CC[C@H](NC(=O)C3(N)CCN(c4ncnc5[nH]ccc45)CC3)c3ccc(Cl)cc3)CC2)C(C)(C)C)cc1,Activity,[1],inactive
Cc1ncsc1-c1ccc(CNC(=O)[C@@H]2C[C@@H](O)CN2C(=O)[C@@H](NC(=O)CCC(=O)N2CCN(CC[C@H](NC(=O)C3(N)CCN(c4ncnc5[nH]ccc45)CC3)c3ccc(Cl)cc3)CC2)C(C)(C)C)cc1,Activity,[1],inactive
NC1(C(=O)N[C@@H](CCN2CCN(C(=O)CCCCNc3cccc4c3C(=O)N(C3CCC(=O)NC3=O)C4=O)CC2)c2ccc(Cl)cc2)CCN(c2ncnc3[nH]ccc23)CC1 (stereo partly specified),Activity,[2],Active
Cc1ncsc1-c1ccc(CNC(=O)[C@@H]2C[C@@H](O)CN2C(=O)[C@@H](NC(=O)COCCOCCOCCOCCOCC(=O)N2CCN(CC[C@H](NC(=O)C3(N)CCN(c4ncnc5[nH]ccc45)CC3)c3ccc(Cl)cc3)CC2)C(C)(C)C)cc1,Activity,[1],inactive
CN1C(=O)CCC(N2C(=O)c3cccc(NCCOCCOCCOCCOCCOCCC(=O)N4CCN(CC[C@H](NC(=O)C5(N)CCN(c6ncnc7[nH]ccc67)CC5)c5ccc(Cl)cc5)CC4)c3C2=O)C1=O (stereo partly specified),Kd,[5],0.0055 µM
same,Kd,[6],0.023 µM
NC1(C(=O)N[C@@H](CCN2CCN(C(=O)CNc3cccc4c3C(=O)N(C3CCC(=O)NC3=O)C4=O)CC2)c2ccc(Cl)cc2)CCN(c2ncnc3[nH]ccc23)CC1 (stereo partly specified),Activity,[2],inactive
NC1(C(=O)N[C@@H](CCN2CCN(C(=O)CCCCCCNc3cccc4c3C(=O)N(C3CCC(=O)NC3=O)C4=O)CC2)c2ccc(Cl)cc2)CCN(c2ncnc3[nH]ccc23)CC1 (stereo partly specified),Activity,[2],inactive
Cc1ncsc1-c1ccc(CNC(=O)[C@@H]2C[C@@H](O)CN2C(=O)[C@@H](NC(=O)CCOCCOCCC(=O)N2CCN(CC[C@H](NC(=O)C3(N)CCN(c4ncnc5[nH]ccc45)CC3)c3ccc(Cl)cc3)CC2)C(C)(C)C)cc1,Activity,[1],inactive
Cc1ncsc1-c1ccc([C@H](C)NC(=O)[C@@H]2C[C@@H](O)CN2C(=O)[C@@H](NC(=O)CCCCCCCCCC(=O)N2CCN(CC[C@H](NC(=O)C3(N)CCN(c4ncnc5[nH]ccc45)CC3)c3ccc(Cl)cc3)CC2)C(C)(C)C)cc1,inhibition,BT-474,Active
Cc1ncsc1-c1ccc(CNC(=O)[C@@H]2C[C@@H](O)CN2C(=O)[C@@H](NC(=O)CCCC(=O)N2CCN(CC[C@H](NC(=O)C3(N)CCN(c4ncnc5[nH]ccc45)CC3)c3ccc(Cl)cc3)CC2)C(C)(C)C)cc1,Activity,[1],inactive
